Laboratory results as given in ChEMBL document CHEMBL4513216, “Probing the Open Global Health Chemical Diversity Library for Multistage-Active Starting Points for Next-Generation Antimalarials” (ACS Infect Dis, 2020).

Experiment: Toxicity liver stage against HepG2, at 10uM
Type: cell-based
Parameters: test concentration 10 uM, cell line HepG2-A16-CD81EGFP
Details: human, HepG2-A16-CD81EGFP cells; read-out: INHIBITION
Summary of the method: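 Uninfected HepG2-A16-CD81EGFP cells, 3 × 10^3 per well, 1536-well, plated on prespotted compound at 10 μM final, parasite-free screening media added to match infected plates; puromycin 10 μM positive, DMSO 0.5% negative; run in parallel with 48 h PbLuc assay at 37 °C, 5% CO2; viability by CellTiter-Glo luminescence, normalized to controls.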

| Compound | cytotoxicity at 10 µM |
| --- | --- |
| Cc1nn(Cc2ccc(F)cc2)c2[nH]nc(N)c12 | 1.11% |
| O=C([C@@H]1CCCN1c1nccc(Nc2ccccc2)n1)N1CCCCC1 | 0.325% |
| CCCc1nc2c(c(C)c(C)n2Cc2ccncc2)c(N)c1CC | 14.3% |
| COCCn1ccc2c(C(=O)Nc3nc4c(s3)CCC4)cccc21 | 1.82% |
| Cc1cc(CN2CCC(CNS(=O)(=O)c3ccc(Br)s3)CC2)c(C)o1 | -2.72% |
| CN(C)c1cnnc(N2CCN(C(=O)CCC3CCCCC3)CC2)c1 | -1.65% |
| COC(=O)CCC(=O)N1CCc2nc(C(=O)N(C)C)sc2CC1 | 18.7% |
| CC1N(C)C(=O)COC12CCN(C(=O)Cc1ccsc1)CC2 (centres undefined) | 2.81% |
| COCCO[C@H]1CCN(c2cc(OC)ncn2)[C@H]1Cc1cnn(C)c1 | -133% |
| COc1nn(C)c2c1CCCN(S(=O)(=O)c1cccc(C)c1)C2 | -133% |
| c1coc(CN2CCc3ncnc(C4CCOC4)c3CC2)c1 (centres undefined) | 10.2% |
| COCc1ncn2c1CN(S(=O)(=O)c1ccc(C)cc1)CC2 | -1.18% |
| COC(=O)c1ccc(C2SCC(=O)Nc3ccsc32)cc1 (centres undefined) | -6.79% |
| COc1ccc(Cn2c(=O)n(C)c(=O)c3sccc32)cc1 | 24.2% |
| CSC1=Nc2c(cnn2-c2cccc(Cl)c2)C2=NCCCN12 | 4.81% |
| O=c1[nH]c2c(c(=O)n1C1CCCCC1)CCC2Nc1ccccc1Cl (centres undefined) | -10.4% |
| Cc1cc(C)n(C2=NC(NCCCO)c3c(sc4c3CCCC4)N2)n1 (centres undefined) | 14% |
| COc1ccc(-n2nnnc2C(C)(C)Nc2ccc(C)cc2C)cc1 | 52.4% |
| CSCc1cccc(S(=O)(=O)NCc2cnn(C)c2C)c1 | 13.7% |
| CCN(CC)S(=O)(=O)N1CCCC1c1cccc(Nc2ncc(C)s2)n1 (centres undefined) | -39.3% |
| Cc1ccc(S(=O)(=O)N2C[C@H]3C[C@H](NC(=O)c4cnn(C)c4)[C@H]3C2)cc1 | 76.4% |
| COc1ccccc1CNc1ncc(-c2cc(C)no2)c(C(C)C)n1 | 8.49% |

| Compound | cytotoxicity at 10 µM |
| --- | --- |
| CCc1c(C)nc2cc(C3CCN(Cc4cccc(F)c4)C3)nn2c1O (centres undefined) | -6.43% |
| Cc1cc(-c2cnc(NC3CCCC3)nc2-c2ccoc2C)on1 | 45.7% |
| O=C(c1csc(I)c1)N1CCc2c(ncn2C2CC2)C1 | 7.21% |
| O=C(CSCCN1CCOCC1)N1CCc2ccccc2C1 | -6.58% |
| Cc1nccn1-c1ccc(CNS(=O)(=O)N2CCC(C)CC2)cn1 | 1.28% |
| Fc1cccc(C(NCc2ncc[nH]2)c2ccccc2)c1 (centres undefined) | 1.35% |
| Cc1ncsc1COC(=O)c1cccc2c1OCCO2 | 1.37% |
| CS(=O)(=O)NC1CCN(Cc2coc(-c3ccc(Cl)cc3)n2)CC1 | -41.9% |
| CC(NC(=O)NC1CCN(Cc2ccncc2)CC1)c1ccc(F)cc1 (centres undefined) | 7.9% |
| CC(C)Sc1ccc(C(C)Nc2nc3c(cnn3C)c(=O)[nH]2)cc1 (centres undefined) | 21.4% |
| CC(C)n1nc2c(cc1=O)CN(Cc1nc(-c3ccoc3)no1)CC2 | 10.2% |
| CC(C)Oc1ccc(C(=O)NCc2ccnc(N3CCCC3)c2)cn1 | 47.3% |
| Cc1noc(C)c1CN(C)Cc1csc(-c2ccc(F)cc2)n1 | 27.8% |
| Cc1cc(CNCC2(O)CCOCC2)ccc1F | 6.71% |
| O=C1CCC(=O)N1CCN1CCN(c2cc(F)ccc2F)CC1 | 9.44% |
| Cc1ccc(S(=O)(=O)NCCNC(=O)c2cncnc2C)cc1 | -1.51% |
| COc1cc(C(C)NCc2scnc2C)ccc1SC(F)F (centres undefined) | 36.8% |
| CC(C)Oc1ncc(C(=O)N2CCc3ccc(O)cc3C2)cc1Cl | 1.61% |
| Cc1noc(C)c1CNC(=O)N(C1CC1)C(C)c1ccco1 (centres undefined) | 5.68% |
| CCCNC(=O)CCNC1CSCCc2ccccc21 (centres undefined) | -0.421% |
| CCC(C)(NCC(=O)NC(C)C)c1nc(C)cs1 (centres undefined) | -2.06% |
| O=C(NCC1(CO)CC1)c1nnn(-c2ccc(F)cc2)c1C1CC1 | -1.06% |

| Compound | cytotoxicity at 10 µM |
| --- | --- |
| CCN(C(=O)CN1CCCC1Cc1ccccc1)c1ccccc1 (centres undefined) | 0.686% |
| Cc1cccc(NC(=O)[C@@H]2CCCN2CC(=O)Nc2ccccc2)n1 | 2.45% |
| O=C(Nc1ccc(OCc2cccc(F)c2)c(F)c1)C1COCCO1 (centres undefined) | 74.4% |
| COc1ccc(NC(C)C(=O)N2CCCC2)cn1 (centres undefined) | -4.96% |
| Cc1ncccc1C(=O)NC1(c2cccc(F)c2)CCOCC1 | 10.3% |
| CC(=O)c1c(F)cccc1N1CCC(NS(=O)(=O)c2ccccc2)CC1 | 53.4% |
| CCN(CC)c1ccc(NS(=O)(=O)c2cccnc2)cn1 | 3.8% |
| Cc1cnc(CN2CCN(c3nc(C)cs3)C(C)C2)cn1 (centres undefined) | 2.74% |
| CCS(=O)(=O)c1ccc2c(c1)OCCO2 | -1.38% |
| COc1cccc(CNc2cc(C)nc(-c3ccncc3)n2)c1O | 59.1% |
| CN(C(=O)Cc1coc(-c2ccccc2)n1)C1(C#N)CCC1 | 6.41% |
| Cc1cc(NCC2CCN(c3ccccc3)C2)n2ncnc2n1 (centres undefined) | 67% |
| Cc1cc(C(=O)NCCN2CCCCCC2)nn1C(C)(C)C | 2.45% |
| Cc1noc(-c2cccnc2N(C)Cc2ccc([S+](C)[O-])cc2)n1 (centres undefined) | 46% |
| CCN1CCCN(C(=O)c2ccc(NC(=O)CC(C)C)c(C)c2)CC1 | -8.04% |
| COc1ccccc1CC(=O)NCc1ccnc(NC2CC2)c1 | -4.06% |
| CCc1cc(NCc2ccc(-n3cncn3)c(C)c2)n(C)n1 | -52.6% |
| CC(=O)Nc1sccc1C(=O)C(C)(C)C | -44.7% |
| Brc1cc2c(cc1CN1CCC(N3CCCCC3)CC1)OCCO2 | 50.1% |
| COc1ccc(CN2CCC3(CC(C(=O)NCC(C)C)=NO3)C2)cc1 (centres undefined) | 11% |
| CC(C)CNC(=O)C1=NOC2(CCN(Cc3ccc(C(C)C)cc3)C2)C1 (centres undefined) | 32.3% |
| O=C(OCc1ccccc1)N1CC[C@H]2CC(CO)O[C@@H]2C1 (some centres undefined) | -97.7% |

| Compound | cytotoxicity at 10 µM |
| --- | --- |
| c1nc2n(c1CN1CCCC1)CCN(C1CCOCC1)CC2 | -71.1% |
| c1ccc(COCC2CN(Cc3ccsc3)Cc3nccn3C2)nc1 (centres undefined) | -69.6% |
| Cc1ccc(NC(=O)N2CC(C(=O)NC(C)C)C3(CCOCC3)C2)cc1 (centres undefined) | -74.3% |
| CSCC(C)NCc1ccc2[nH]c(C)c(C)c2c1 (centres undefined) | -0.369% |
| O=C(NCCC1CCCCO1)c1coc(COc2ccc(F)cc2)n1 (centres undefined) | 1.1% |
| Cc1cnc(N2Cc3cnn(Cc4ccc(F)cc4)c3C2)nc1N(C)C | 6.02% |
| Cc1cc(C)cc(CCC(=O)N2CCN(c3cc(C)nc(N)n3)CC2)c1 | -38.7% |
| Cc1nc[nH]c1CN1CCCN(c2nc3ccccc3s2)CC1 | 33% |
| COC[C@H]1CCCN1c1nccc(-c2cnn(-c3ccccc3C)c2)n1 | 8.63% |
| CCCn1ncc(-c2ccnc(NC3CC(C)(C)NC(C)(C)C3)n2)c1C | 4.84% |
| COc1ccccc1OCCCc1cncc(C(N)=O)c1 | -115% |
| COc1cc(CN2CCCC2)ccc1Oc1ncccc1C(F)(F)F | 0.96% |
| Nc1nccc(N2CCC(c3cc(Cc4ccccc4)n[nH]3)CC2)n1 | 38.9% |
| CNc1cc(C)nc(NCc2cc(C)cc3c(C)c(C)[nH]c23)n1 | -29% |
| COc1cc(Cl)cc(CN2CCCC(N3CCCC3)C2)c1OC (centres undefined) | -3.88% |
| O=C1Nc2ccccc2NC12CCN(c1cccc(C(F)(F)F)n1)CC2 | 2.31% |
| CCc1nccn1CCNC1CCN(c2nc3ccc(Cl)cc3s2)CC1 | 28.8% |
| O=C(CCN1CCCCO1)NCc1cn2c(n1)SCC2 | 6.49% |
| CCCN1CCCC2(CCN(c3nc(C)nc4ccsc34)C2)C1=O (centres undefined) | 17.4% |
| c1nc(NCc2cc3n(n2)CCN(C2CCCCC2)C3)c2nc[nH]c2n1 | 24.2% |
| COc1cccc(OC)c1CN1CC(=O)N(c2ccc(C)cc2)CC1C (centres undefined) | 1.64% |
| Nc1nc2c(c(NC(Cn3cccn3)c3ccccc3)n1)CCNCC2 (centres undefined) | -12.3% |

| Compound | cytotoxicity at 10 µM |
| --- | --- |
| O=C(CN1CCOCC1)N(c1ccccc1)c1ccccc1 | -11.8% |
| CNC(=O)c1cn2cc(-c3cccc(Cl)c3)n(CC=C(C)C)c(=O)c2n1 | -52.8% |
| COc1ccccc1CN1C(=O)O[C@@H]2CN(C(C)C)C[C@@H]21 | 3.99% |
| CCC[C@H]1CN(S(=O)(=O)N(C)Cc2ccccc2)C[C@@H]1N | -138% |
| Cn1ncc(-c2cc(-c3cccc(O)c3)nc(N)c2C#N)c1C1CC1 | 79.1% |
| O=S(=O)(c1ccccc1Cl)N1CCc2nc(C3CCNCC3)ncc2C1 | 14.2% |
| CN(C)c1ccc(NC(=O)NCC2CCOC2)cn1 (centres undefined) | -6.8% |
| O=C(C1CC1)N1CCN(Cc2coc(-c3ccc(Cl)cc3)n2)CC1 | 17.3% |
| CSc1ccc(CNC(c2ccccc2)c2nccn2C)cc1 (centres undefined) | 2.39% |
| CC(=O)Nc1nc(C(=O)Nc2ccc(N3CCCCC3)nc2)cs1 | 9.46% |
| CCCc1ccc(C(=O)N2Cc3c(Cn4ccnc4)nn(C)c3C2)cc1 | -73% |
| CN(Cc1cccnc1)C[C@@H]1OC[C@H]2CN(C(=O)C3CC3)CC[C@H]21 | -136% |
| COCCN1C[C@H]2CCC[C@@H](CNc3ncccn3)[C@H]2C1 | -112% |
| CC(=O)NCc1nnc2n1CCN(Cc1cccs1)C2 | -149% |
| Fc1cnc(N2C[C@H]3CCC[C@@]3(COc3ccccn3)C2)nc1 | 15.6% |
| c1cnn(C[C@@H]2C[C@@H]3CN(CC4CC4)CC[C@@H]3N2c2nccs2)c1 | 9.1% |
| COCC1CC2(CCN(C(C)=O)CC2)CN1Cc1csc(C)n1 (centres undefined) | 9.19% |
| O=C(C[C@@H]1COC[C@H]2CN(CC3CCOCC3)C[C@@H]12)N1CCCCO1 | 7.49% |
| CC(C)CCN1C2(CCN(Cc3nccs3)C2)c2ccccc2S1(=O)=O (centres undefined) | -65% |
| c1cncc(COCC2CC[C@H]3[C@H](CCN3CC3CCOCC3)O2)c1 (some centres undefined) | -71.4% |
| O=C(c1ccco1)N1CCCC2(CN(Cc3ccsc3)CCO2)C1 (centres undefined) | -2.37% |
